Measurements gathered from unrelated publications.
CHRM4: Muscarinic acetylcholine receptor M4 (CHRM4, Homo sapiens, UniProt P08173)
MAOB: Amine oxidase [flavin-containing] B (MAOB, Homo sapiens, UniProt P27338)
CA9: Carbonic anhydrase 9 (CA9, Homo sapiens, UniProt Q16790)
Adora1: Adenosine receptor A1 (Adora1, Rattus norvegicus, UniProt P25099)
DYRK4: Dual specificity tyrosine-phosphorylation-regulated kinase 4 (DYRK4, Homo sapiens, UniProt Q9NR20)
HRH1: Histamine H1 receptor (HRH1, Homo sapiens, UniProt P35367)

| Compound | target | test | system | setting | inhibition [%] |
| --- | --- | --- | --- | --- | --- |
| Oc1cccc(Nc2nc(-c3ccc(F)cc3F)cs2)c1 | CHRM4 | cell-free assay |  | 10 µM | -2.9 |
| CS(=O)(=O)Nc1cccc2cccnc12 | Lactoylglutathione lyase (GLO1, Homo sapiens, UniProt Q04760) | enzyme activity, inhibitor, absorbance |  | 50 µM | > 21 |
| O=C(Nc1ccc([N+](=O)[O-])cc1)c1ccc([N+](=O)[O-])cc1Cl | MAOB | enzyme activity, inhibitor |  | 1 µM, 20 min | 68 |
| O=C1NC(=S)C(=Cc2cn(-c3ccccc3)nc2-c2ccc(Br)cc2)S1 | CA9 | enzyme activity, inhibitor |  | 10 µM | 83.7 |
| CCC(C)N1CCCn2c1nc1c2c(=O)n(C)c(=O)n1C (centres unmarked) | Adora1 | ligand displacement, radioligand |  | 25 µM, cell membranes | 40 |
| Cc1ccc(C(=O)Nc2ccc(S(=O)(=O)O)c3cc(S(=O)(=O)O)cc(S(=O)(=O)O)c23)cc1NC(=O)c1cccc(NC(=O)Nc2cccc(C(=O)Nc3cc(C(=O)Nc4ccc(S(=O)(=O)O)c5cc(S(=O)(=O)O)cc(S(=O)(=O)O)c45)ccc3C)c2)c1 | NAD-dependent protein deacylase sirtuin-5, mitochondrial (SIRT5, Homo sapiens, UniProt Q9NXA8) | enzyme activity, inhibitor |  | 100 µM | 85 |
| Cn1cnc(Br)c1C1=CN(c2ncnc3[nH]cnc23)CCS1 | DYRK4 | enzyme activity, inhibitor, radiometric |  | 2 µM | 72.2 |
| O=C(Nc1ccccc1)c1ccc2c(c1)OCO2 | MAOB | enzyme activity, inhibitor |  | 1 µM, 20 min | 80 |
| Cc1ccc(-n2nc(C(C)(C)C)cc2NC(=O)Nc2ccc(OCCN3CCOCC3)c3ccccc23)cc1 | Tyrosine-protein phosphatase non-receptor type 2 (PTPN2, Homo sapiens, UniProt P17706) | enzyme activity, inhibitor |  | 10 µM | 17 |
| CCOC(=O)C1CSc2[nH]c(=O)sc2C1c1cn(-c2ccccc2)nc1-c1ccc(Br)cc1 (centres unmarked) | CA9 | enzyme activity, inhibitor |  | 0.1 µM | 42.2 |
| O=C(Nc1cc(Cl)cc(Cl)c1)c1cc(Cl)ccc1O | MAOB | enzyme activity, inhibitor |  | 1 µM, 20 min | 0 |
| CC(C)N1CCCn2c1nc1c2c(=O)n(C)c(=O)n1C | Adora1 | ligand displacement, radioligand |  | 25 µM, cell membranes | 38 |
| O=C(Nc1ccccc1)c1ccc(Cl)cc1 | MAOB | enzyme activity, inhibitor |  | 1 µM, 20 min | 24 |
| O=C(c1ccc(F)cc1)N(Cc1ccccc1)C1CCCCC1 | Endothelin receptor type B (EDNRB, Homo sapiens, UniProt P24530) | cell-free assay |  | 10 µM | 3 |
| N#CC1CSc2[nH]c(=O)sc2C1c1cn(-c2ccccc2)nc1-c1ccc(Br)cc1 (centres unmarked) | CA9 | enzyme activity, inhibitor |  | 10 nM | 28.9 |
| C#CCN1CCCn2c1nc1c2c(=O)n(C)c(=O)n1C | Adora1 | ligand displacement, radioligand |  | 25 µM, cell membranes | 46 |

| Compound | target | test | system | setting | inhibition [%] |
| --- | --- | --- | --- | --- | --- |
| CCOc1ccc(C(=O)Nc2ccc(OC(F)(F)F)cc2)cc1OCC | MAOB | enzyme activity, inhibitor |  | 1 µM, 20 min | 1 |
| CCCNc1nc2ccccc2n1Cc1ccc(Cl)cc1 | CHRM4 | ligand displacement |  | 10 µM | -7.49 |
| N#Cc1ccc(NC(=O)c2ccc3c(c2)OCO3)cc1 | MAOB | enzyme activity, inhibitor |  | 1 µM, 20 min | 87 |
| CN(C)C1CCN(CC#Cc2nn(C3CCCC3)c3nc(NCc4ccccc4)ncc23)C1 (centres unmarked) | Tyrosine-protein kinase HCK (HCK, Homo sapiens, UniProt P08631) | enzyme activity, inhibitor, FRET |  | 0.1 µM | 2 |
| CCOC(=O)C1CSc2[nH]c(=O)sc2C1c1cn(-c2ccccc2)nc1-c1ccc(OC)cc1 (centres unmarked) | CA9 | enzyme activity, inhibitor |  | 0.1 µM | 53.6 |
| O=C(c1ccc(Cl)cc1)N(Cc1ccccc1)C1CCCCC1 | HRH1 | cell-free assay |  | 10 µM | -0.7 |
| Cc1cc([N+](=O)[O-])ccc1NC(=O)c1cc(Cl)ccc1O | MAOB | enzyme activity, inhibitor |  | 1 µM, 20 min | 5 |
| COc1cc(NC(C)=O)c(Cl)cc1C(=O)Nc1nccs1 | HRH1 | cell-free assay |  | 10 µM | -2 |
| COc1cc([N+](=O)[O-])ccc1NC(=O)c1ccccc1 | MAOB | enzyme activity, inhibitor |  | 1 µM, 20 min | 14 |
| COc1cc(-c2cc(-c3ccc(N4CCNCC4)cc3)cnc2C)cc(OC)c1OC | DYRK4 | enzyme activity, inhibitor |  | 1 µM | 1 |
| CCOC(=O)C1CSc2[nH]c(=O)sc2C1c1cn(-c2ccccc2)nc1-c1ccccc1 (centres unmarked) | CA9 | enzyme activity, inhibitor |  | 10 µM | 75.5 |
| CN1CCCn2c1nc1c2c(=O)n(C)c(=O)n1C | Adora1 | ligand displacement, radioligand |  | 25 µM, cell membranes | 28 |
| CCOC(=O)C1CSc2[nH]c(=O)sc2C1c1cn(-c2ccccc2)nc1-c1ccc(C)cc1 (centres unmarked) | CA9 | enzyme activity, inhibitor |  | 0.1 µM | 35.5 |
| CCN(CC)CCNC(=O)C1CCN(c2ccc3nnc(-c4cccc(C)c4)n3n2)CC1 | KCNU1 (Homo sapiens, UniProt A8MYU2) | ion current, inhibitor, patch clamp | HEK293 | 10 µM | 62 |
| C=CN1CCCn2c1nc1c2c(=O)n(C)c(=O)n1C | Adora1 | ligand displacement, radioligand |  | 25 µM, cell membranes | 30 |
| CCOC(=O)C1CSc2[nH]c(=O)sc2C1c1cn(-c2ccccc2)nc1-c1ccc(Cl)cc1 (centres unmarked) | CA9 | enzyme activity, inhibitor |  | 10 nM | 12 |
